Screens deposited in PubChem by Broad Institute.
XiGFP reactiv: X-chromosome reactivation activator | XiGFP mouse fibroblasts, % GFP-positive cells imaging, 3 d; cells co-treated with 5-aza-dC sensitizer; scaled so ellipticine positive control = 100% | activation, % at 7.58 µM | 360,000 tested, 0.055% active;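 active = mean normalized replicate activation at least 10% and every replicate at or above 10%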;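 also: 0% = median of on-plate neutral control wells and 100% = ellipticine 6 µM median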
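Assay system: SV40-immortalized XiGFP fibroblast cells, line 68-5-11; buffer or medium: DMEM plus 5-aza-dC sensitizer; compound: one concentration, pinned; timing: compounds 3 days, fix/stain 15 min at room temperature; benchmarks: positive control ellipticine, 6 µM final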
FGF22 binding: shifts melting point of recombinant human FGF22; Q9HCT0; recombinant FGF22 thermal shift, SYPRO orange fluorescence; percent of sucrose octasulfate shift, DMSO zero; activity (Tm shift, normalised), % at 9.99 µM; 340,000 tested, 1.5% active;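 active = mean Tm shift, scaled 0 neutral to 100 positive control, at about 1.3% or above, every replicate too, limit read from the data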
DENV2 CPE rescue: inhibitors of DENV2 cytopathic effect | DENV2-infected cells, cytopathic effect rescue, plate reader | 350,000 tested, 1.7% active | AID 651640 | CPE inhibition, % at 9.99 µM; in the data active = CPE inhibition above about 20%, passing the limit was not always enough; tested in BHK-21 cells;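 also: 0% = median of neutral control wells and 100% = median of positive control wells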
PglD inh: blocks C. jejuni PglD acetyltransferase activity; purified PglD enzyme, DTNB colorimetric CoA detection; inhibition, % at 12.5 µM; 360,000 tested, 0.098% active; in the data active = inhibition above about 16%, passing the limit was not always enough
C2C12 statin: protects C2C12 myotubes from simvastatin toxicity. 330,000 tested, 0.78% active. ATP luminescence, 48 h; scaled: DMSO 0, geranylgeraniol control 100. rescue of ATP level, % at 7.49 µM;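 active = mean ATP rescue above about 67%, or every replicate alone reaching that limit, limit read from the data, passing the limit was not always enough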;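 also: myotubes were challenged with 10 µM simvastatin during compound exposure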
E-selectin induc: E-selectin induction on HUVECs. P16581. 260,000 tested, 0.37% active. activation, % at 7.58 µM. HUVEC E-selectin immunofluorescence imaging; normalized: neutral wells 0, TNF-alpha wells 100;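 active = mean E-selectin-positive cell signal at least 10% of the positive control, reached in at least 60% of replicates, without over 20% cell loss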
Target sequence (P16581 whole entry, looked up): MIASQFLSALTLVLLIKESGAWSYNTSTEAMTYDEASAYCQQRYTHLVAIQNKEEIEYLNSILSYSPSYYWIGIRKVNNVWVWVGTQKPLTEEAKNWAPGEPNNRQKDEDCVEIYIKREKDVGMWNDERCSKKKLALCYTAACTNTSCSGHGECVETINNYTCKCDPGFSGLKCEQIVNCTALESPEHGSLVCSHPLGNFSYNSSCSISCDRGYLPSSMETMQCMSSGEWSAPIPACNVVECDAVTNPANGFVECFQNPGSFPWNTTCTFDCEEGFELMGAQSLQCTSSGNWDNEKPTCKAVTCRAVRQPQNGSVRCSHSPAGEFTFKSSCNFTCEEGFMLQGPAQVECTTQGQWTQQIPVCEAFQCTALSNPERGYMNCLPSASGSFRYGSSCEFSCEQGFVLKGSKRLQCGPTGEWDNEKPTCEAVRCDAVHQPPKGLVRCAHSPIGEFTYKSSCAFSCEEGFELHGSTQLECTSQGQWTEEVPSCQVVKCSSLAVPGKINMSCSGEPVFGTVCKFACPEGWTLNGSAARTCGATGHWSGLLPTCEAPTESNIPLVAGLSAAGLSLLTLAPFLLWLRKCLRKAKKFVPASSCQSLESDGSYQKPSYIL
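Read-out basis: % PE-positive cells; Test system: HUVEC primary endothelial cells; Technique: immunofluorescence imaging; Dosing: single-point compound dose.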
Active calls of the source: *; ? = inconclusive; . = no result shown. An excerpt weighted towards active compounds, which were near 3.3% of everything screened.

SMILES	XiGFP reactiv	FGF22 binding	DENV2 CPE rescue	PglD inh	C2C12 statin	E-selectin induc
O=S(=O)(c1cccs1)N1CCN(c2ccnc3cc(Cl)ccc23)CC1	0	0	64*	-2	.	1
C[C@@H]1CN([C@@H](C)CO)C(=O)CCCn2cc(nn2)CO[C@H]1CN(C)Cc1ccc(O)cc1	0	0	-15	1	-14	0
CCCCCC(=O)NC1CCCCN(C)C1=O (stereo not given)	0	0	76*	.	.	0
FC(F)(F)c1ccccc1NC(=S)NC1CCN(Cc2ccccc2)CC1	0	44*	?	.	.	.
Cc1noc(C)c1S(=O)(=O)N(C)C[C@H]1Oc2ccc(NC(=O)CCN3CCOCC3)cc2CC(=O)N([C@H](C)CO)C[C@@H]1C	0	.	-3	.	.	-2
O=S(=O)(c1ccc(F)cc1)N1CCCNCC1	0	0	-1	-1	27	0
CC(NCc1ccc2c(c1)OCO2)C(=O)NC1CCCc2ccccc21 (stereo not given)	.	.	.	9	99*	.
CC=Cc1ccc2n(c1=O)C[C@@H]1[C@@H](CO)[C@H](C(=O)N(C)C)N(CC3CC3)[C@H]21 (mixture of isomers)	0	0	10	-3	-2	0
O=C(C[C@@H]1CC[C@H]2[C@@H](COC[C@H](O)CN2Cc2ccccc2)O1)N[C@@H]1CCN(Cc2ccccc2)C1	0	-1	39*	-1	10	0
Cc1ccc(S(=O)(=O)N(C)C[C@H]2OCCCC[C@H](C)Oc3ccc(NS(C)(=O)=O)cc3C(=O)N([C@H](C)CO)C[C@H]2C)cc1	0	0	15	-1	.	1
N/C(=N\OC(=O)c1ccc2ccccc2c1)c1ccncc1	0	1	7	1	.	.
Cc1ccc(S(=O)(=O)N(C)C[C@H]2Oc3ccc(N(C)C)cc3C(=O)N([C@@H](C)CO)C[C@@H]2C)cc1	2	0	3	1	8	47*
COc1cccc(NC(=O)N[C@H]2C=C[C@H](CC(=O)Nc3ccccc3)O[C@H]2CO)c1	0	.	5	.	.	-1
CCN(c1ccccc1)S(=O)(=O)c1cnc[nH]1	.	.	.	3	88*	.
Cc1nonc1CC(=O)N1CCCC(C(=O)c2cccc(C(F)(F)F)c2)C1 (stereo not given)	0	46*	-3	-1	8	1
COc1ccc(-n2c(=O)c3ccccc3n(CC(=O)NCC3CCCO3)c2=O)cc1 (stereo not given)	0	44*	10	2	-10	.
COc1ccc(CN(C)C[C@H]2OCCCC[C@H](C)Oc3ccc(NC(=O)c4ccccc4)cc3C(=O)N([C@@H](C)CO)C[C@H]2C)cc1	0	.	-7	1	.	0
O=S(=O)(N[C@H]1CC[C@H](CCn2cc(-c3ccc(F)cc3)nn2)O[C@H]1CO)c1ccccc1F	0	0	-1	1	9	0
CC(=O)N1N=C(c2cccc(NS(C)(=O)=O)c2)CC1c1cccs1 (stereo not given)	0	0	0	1	7	.
C[C@H]1CN([C@@H](C)CO)C(=O)c2cc(NC(=O)Nc3ccc(F)cc3)ccc2O[C@H]1CN(C)C	0	0	-1	4	-8	2
O=C(C[C@@H]1CC[C@H]2[C@@H](COC[C@@H](O)CN2Cc2ccc(Oc3ccccc3)cc2)O1)Nc1nccs1	0	0	-4	-2	100*	0
O=c1[nH]c(=O)n([C@H]2C[C@H](O)[C@@H](CO)O2)cc1C(F)(F)F	25*	0	6	-2	12	1
Cc1ccc(S(=O)(=O)N(C)C[C@H]2Oc3ccc(NC(=O)Nc4ccc(C(F)(F)F)cc4)cc3CC(=O)N([C@H](C)CO)C[C@H]2C)cc1	-1	1	2	4	-53	1
Cc1nc2nc(N)nc(OCc3ccccc3)c2nc1C	0	0	1	-2	.	.
